From ChEMBL document CHEMBL5370536, “Design, synthesis, and biological activity of dual monoamine oxidase A and heat shock protein 90 inhibitors, N-Methylpropargylamine-conjugated 4-isopropylresorcinol for glioblastoma” (Eur J Med Chem, 2023)
Calls of active or inactive are those of the source. No cut-off for these calls is given here.

How the values were obtained:
[1] = target: T1, Amine oxidase [flavin-containing] A (Mus musculus, UniProt Q64133); experiment: Inhibition of MAO A in mouse GL26 cells preincubated for 20 mins followed by 14C-labeled 5-hydroxytryptamine addition and measured after 20 mins by scintillation counter analysis; type: cell-based
T1 sequence (Q64133 whole entry): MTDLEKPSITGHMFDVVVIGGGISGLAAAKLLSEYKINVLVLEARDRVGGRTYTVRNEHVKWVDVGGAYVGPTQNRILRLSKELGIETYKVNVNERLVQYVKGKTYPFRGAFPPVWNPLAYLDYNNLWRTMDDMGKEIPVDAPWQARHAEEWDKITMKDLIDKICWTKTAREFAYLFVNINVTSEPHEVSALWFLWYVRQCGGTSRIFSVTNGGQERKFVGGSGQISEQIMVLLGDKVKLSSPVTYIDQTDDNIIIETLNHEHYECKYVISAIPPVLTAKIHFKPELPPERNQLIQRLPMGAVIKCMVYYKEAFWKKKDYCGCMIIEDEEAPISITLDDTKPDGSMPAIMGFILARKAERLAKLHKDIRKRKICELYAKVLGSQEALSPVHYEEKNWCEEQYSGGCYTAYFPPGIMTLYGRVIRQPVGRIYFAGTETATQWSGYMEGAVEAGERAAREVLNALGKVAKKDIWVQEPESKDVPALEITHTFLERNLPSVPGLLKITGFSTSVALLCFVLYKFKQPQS

[2] = test system: GL26; experiment: Antitumor activity against mouse GL26 cells xenografted in C57BL/6J mouse model assessed as tumor growth inhibition at 10 mg/kg, ip administered daily for 14 days by caliper method; conditions: time 14.0 day
[3] = test system: U-251; experiment: Downregulation of Akt phosphorylation expression at Ser 473 residues in human Temozolomide-resistant U-251 cells at 0.1 to 3 uM incubated for 24 hrs by Western blot analysis; type: functional, cell-based; conditions: dose 0.1-3 µM
Procedure, shortened: (§1)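 GL26 and U251R cells were seeded at 3 × 10⁵ per well 24 h ahead, then treated in compound-containing medium for 24 h. Cells were washed twice in ice-cold PBS and lysed in RIPA buffer (150 mM NaCl, 1% Triton X-100, 0.5% deoxycholate, 0.1% SDS, 50 mM Tris pH 8.0) plus protease inhibitors. Lysate was cleared at 4°C, protein was quantified by BCA, and western blotting followed.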

[4] = test system: GL26; experiment: Downregulation of Akt phosphorylation expression at Ser 473 residues in mouse GL26 cells at 0.1 to 3 uM incubated for 24 hrs by Western blot analysis; type: functional, cell-based; conditions: dose 0.1-3 µM; procedure, shortened: as §1
[5] = Antiproliferative activity against mouse GL26 cells assessed as inhibition of cell growth measured after 48 hrs by MTT assay; type: functional, cell-based; conditions: GL26, 48 h
Procedure, shortened: (§2)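 Cells plated at 5×10³ per well 24 h before compound and grown in DMEM with 10% FBS at 37°C, 5% CO₂. After 48 h exposure, the medium was replaced with 0.5 mg/mL MTT for 3 h. Formazan was dissolved in DMSO and read at 570 nm.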

[6] = test system: GL26; experiment: Downregulation of IFN-gamma induced PD-L1 expression in mouse GL26 cells at 20 uM incubated for 24 hrs by flow cytometry analysis; type: functional, cell-based
Procedure, shortened: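 GL26 cells were seeded at 3.6 × 10⁵ per well and exposed to compound, with or without 10 ng/mL IFN-γ, for 24 h. Cells were stained with goat anti-PD-L1 for 1 h, then FITC donkey anti-goat for 1 h. Surface FITC was read by flow cytometry, and MFI was normalized to the secondary-only control as an MFI ratio.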

[7] = target: Heat shock protein HSP 90-alpha (Homo sapiens, UniProt P07900); experiment: Inhibition of human recombinant HSP90alpha preincubated for 30 mins followed by FITC-GM addition and mesured after 3 hrs by fluorescence polarization assay
[8] = test system: U-251; experiment: Antiproliferative activity against human Temozolomide-resistant U-251 cells assessed as inhibition of cell growth measured after 48 hrs by MTT assay; type: functional, cell-based; conditions: U-251, 48 h; procedure, shortened: as §2
[9] = test system: HCT-116; experiment: Growth inhibition of human HCT-116 cells incubated for 48 hrs by SRB assay; type: functional
Procedure, shortened: (§3)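 NCI-60 panel screen: cells seeded at 5000 to 40000 per well according to doubling time, 24 h before drug addition at various concentrations. A time-zero plate was TCA-fixed at drug addition. After 48 h drug exposure, growth was read by sulforhodamine B staining. Percent growth = [(Ti − Tz)/(C − Tz)] × 100, and GI50 is the concentration at which this equals 50.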

[10] = Antiproliferative activity against human patient-derived P3 cell assessed as inhibition of cell growth measured after 72 hrs by CCK8 method; type: functional, cell-based
Procedure, shortened: (§4)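 Cell lines from ATCC or from patient surgical specimens (P1S, P3, P3R), kept in DMEM with 10% FBS and 1% penicillin/streptomycin at 37°C, 5% CO₂. P3R medium also held 50 μM TMZ. Cells were seeded at 2×10³/well 24 h before compound, then exposed 72 h.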

[11] = Antiproliferative activity against human patient-derived, TMZ-resistant and concurrent chemo-radiotherapy (CCRT)-resistant P1S cell assessed as inhibition of cell growth measured after 72 hrs by CCK8 method; type: functional, cell-based; procedure, shortened: as §4
[12] = test system: U-87 MG; experiment: Antiproliferative activity against human U-87 MG cells assessed as inhibition of cell growth measured after 72 hrs by CCK8 method; type: functional, cell-based, U-87MG ATCC; procedure, shortened: as §4
[13] = Antiproliferative activity against human U373 MG cells assessed as inhibition of cell growth measured after 72 hrs by CCK8 method; type: functional, cell-based, U-373MG ATCC; procedure, shortened: as §4
[14] = Antitumor activity against mouse GL26 cells xenografted in C57BL/6J mouse model assessed as tumor growth inhibition at 25 mg/kg, ip administered daily for 3 days followed by every 3 days for 14 days by caliper method relative to control; type: functional; conditions: GL26, 336 h, time 14 day, read-out: TGI
Procedure, shortened: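 Male C57BL/6J mice aged 8-9 weeks received 2 × 10⁵ GL26 cells subcutaneously in the lower back. From day 9 after implantation, once tumours were palpable, 25 mg/kg was given i.p. daily for 3 days and then every 3 days over 14 days. Caliper volume was length × width² ÷ 2. TGI% was taken relative to the mean tumour size of the vehicle group.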

[15] = test system: GL26; experiment: Upregulation of HSP70 expression in mouse GL26 cells incubated for 24 hrs by Western blot analysis; type: functional, cell-based; conditions: dose 0.1-3 µM
[16] = test system: HCT-116; experiment: Downregulation of PD-L1 expression in human HCT-116 cells; type: functional, cell-based
Procedure, shortened: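 HCT116 cells at 3 × 10⁵ per well were treated at various concentrations with or without 20 ng/mL IFN-γ for 48 h. Cells were stained with mouse anti-PD-L1 for 1 h in PBS/0.05% BSA, then FITC goat anti-mouse for 1 h. Surface FITC mean fluorescence intensity was measured by flow cytometry.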

[17] = test system: U-251; experiment: Upregulation of HSP70 expression in human Temozolomide-resistant U-251 cells incubated for 24 hrs by Western blot analysis; type: functional, cell-based; conditions: dose 0.1-3 µM
[18] = test system: GL26; experiment: Downregulation of HER2 expression in mouse GL26 cells incubated for 24 hrs by Western blot analysis; type: functional, cell-based; conditions: dose 0.1-3 µM
[19] = test system: NCI-H460; experiment: Growth inhibition of human NCI-H460 cells incubated for 48 hrs by SRB assay; type: functional; procedure, shortened: as §3
[20] = test system: SF-295; experiment: Growth inhibition of human SF-295 cells incubated for 48 hrs by SRB assay; type: functional; procedure, shortened: as §3
[21] = test system: GL26; experiment: Downregulation of Akt phosphorylation expression at Ser 473 residues in mouse GL26 cells incubated for 24 hrs by Western blot analysis; type: functional, cell-based; conditions: dose 0.1-3 µM
[22] = Toxicity in C57BL/6J mouse assessed as change in body weight at 25 mg/kg, ip measured after 3 days; type: organism-based; conditions: in vivo, 72 h, time 3 day
Procedure, shortened: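 Male C57BL/6J mice, 8-9 weeks old, given 2 × 10⁵ GL26 cells subcutaneously in the lower back. From day 9, when tumor was visible, dosing was i.p. for 14 days with vehicle, clorgyline 10 mg/kg daily, or test compounds 25 mg/kg daily for the first 3 days then every 3 days. Tumor was measured by caliper, volume = length × width² ÷ 2, and TGI% was taken against the vehicle-group mean. Body weight was tracked.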

[23] = test system: U-251; experiment: Growth inhibition of human U-251 cells incubated for 48 hrs by SRB assay; type: functional; procedure, shortened: as §3
[24] = test system: U-251; experiment: Downregulation of Akt phosphorylation expression at Ser 473 residues in human Temozolomide-resistant U-251 cells incubated for 24 hrs by Western blot analysis; type: functional, cell-based; conditions: dose 0.1-3 µM
[25] = test system: A549; experiment: Growth inhibition of human A549 cells incubated for 48 hrs by SRB assay; type: functional; procedure, shortened: as §3
[26] = test system: LN-229; experiment: Antiproliferative activity against human LN-229 cells assessed as inhibition of cell growth measured after 72 hrs by CCK8 method; type: functional, cell-based; conditions: LN-229, 72 h; procedure, shortened: as §4
[27] = test system: SNB-19; experiment: Growth inhibition of human SNB-19 cells incubated for 48 hrs by SRB assay; type: functional; procedure, shortened: as §3
[28] = test system: A 172; experiment: Antiproliferative activity against human A-172 cells assessed as inhibition of cell growth measured after 72 hrs by CCK8 method; type: functional, cell-based; conditions: A 172, 72 h; procedure, shortened: as §4
[29] = test system: RPMI-8226; experiment: Growth inhibition of human RPMI-8226 cells incubated for 48 hrs by SRB assay; type: functional; procedure, shortened: as §3
[30] = test system: HL-60; experiment: Growth inhibition of human HL-60 cells incubated for 48 hrs by SRB assay; type: functional; procedure, shortened: as §3
[31] = test system: SF-268; experiment: Growth inhibition of human SF-268 cells incubated for 48 hrs by SRB assay; type: functional; procedure, shortened: as §3
[32] = test system: U-251; experiment: Downregulation of HER2 expression in human Temozolomide-resistant U-251 cells incubated for 24 hrs by Western blot analysis; type: functional, cell-based; conditions: dose 0.1-3 µM
[33] = test system: SNB-75; experiment: Growth inhibition of human SNB-75 cells incubated for 48 hrs by SRB assay; type: functional; procedure, shortened: as §3
[34] = test system: NCI-H522; experiment: Growth inhibition of human NCI-H522 cells incubated for 48 hrs by SRB assay; type: functional; procedure, shortened: as §3
[35] = test system: GL26; experiment: Downregulation of IFN-gamma induced PD-L1 expression in mouse GL26 cells incubated for 24 hrs by flow cytometry analysis; type: functional, cell-based
Procedure, shortened: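 GL26 cells at 3.6 × 10⁵ per well were treated at various concentrations with or without 10 ng/mL IFN-γ for 24 h. Cells were stained with goat anti-PD-L1 for 1 h in PBS/0.05% BSA, then FITC donkey anti-goat for 1 h, and read by flow cytometry. MFI was normalised to the secondary-antibody-only isotype control and expressed as an MFI ratio.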

[36] = test system: K562; experiment: Growth inhibition of human K562 cells incubated for 48 hrs by SRB assay; type: functional; procedure, shortened: as §3
[37] = test system: SF-539; experiment: Growth inhibition of human SF-539 cells incubated for 48 hrs by SRB assay; type: functional; procedure, shortened: as §3
[38] = test system: T98G; experiment: Antiproliferative activity against human T98G cells assessed as inhibition of cell growth measured after 72 hrs by CCK8 method; type: functional, cell-based; procedure, shortened: as §4
[39] = Antiproliferative activity against human patient-derived TMZ-resistant GBM cells with MGMT negative P3R cell assessed as inhibition of cell growth measured after 72 hrs by CCK8 method; type: functional, cell-based; procedure, shortened: as §4

C#CCN(C)CCCOc1cc(NC(=O)c2cc(C(C)C)c(O)cc2O)ccc1Cl
IC50 [1]: 2360 nM

C#CCN(C)CCCOc1ccc(Cl)cc1Cl [CLORGILINE]
Activity [2]: inactive
Activity [3]: Active
Activity [4]: Active
IC50 [5]: > 100000 nM
Activity [6]: Active

C#CCN(C)CCCOc1ccc(N(CCC)C(=O)c2cc(C(C)C)c(O)cc2O)cc1Cl
IC50 [5]: 8420 nM
IC50 [7]: 170 nM
IC50 [1]: 3860 nM
IC50 [8]: > 10000 nM

C#CCN(C)CCCOc1cccc(NC(=O)c2cc(C(C)C)c(O)cc2O)c1Cl
IC50 [1]: 2360 nM

C#CCN(C)CCCOc1cc(N(C)C(=O)c2cc(C(C)C)c(O)cc2O)ccc1Cl
IC50 [1]: > 10000 nM

C#CCN(C)CCCOc1ccc(NC(=O)c2cc(C(C)C)c(O)cc2O)cc1Cl
IC50 [5]: > 10000 nM
IC50 [7]: > 10000 nM
IC50 [1]: 110 nM
IC50 [8]: > 10000 nM

C#CCN(C)CCCOc1ccc(N(C)C(=O)c2cc(C(C)C)c(O)cc2O)cc1Cl
GI50 [9]: 80 nM
IC50 [10]: 2730 nM
IC50 [11]: 860 nM
IC50 [12]: 350 nM
IC50 [13]: 1460 nM
inhibition in vivo at 25 mg/kg [14]: 63.2%
Activity [15]: Dose-Dependent Effect
Activity [16]: Active
Activity [17]: Dose-Dependent Effect
Activity [18]: Dose-Dependent Effect
GI50 [19]: 40 nM
GI50 [20]: 290 nM
Activity [21]: Dose-Dependent Effect
Activity [22]: Toxic
GI50 [23]: 320 nM
Activity [24]: Dose-Dependent Effect
GI50 [25]: 190 nM
IC50 [26]: 400 nM
GI50 [27]: 440 nM
IC50 [5]: 730 nM
IC50 [7]: 19 nM
IC50 [28]: 3310 nM
GI50 [29]: 380 nM
GI50 [30]: 40 nM
GI50 [31]: 520 nM
IC50 [1]: 1770 nM
Activity [32]: Dose-Dependent Effect
GI50 [33]: 420 nM
GI50 [34]: 80 nM
Activity [35]: Dose-Dependent Effect
GI50 [36]: 70 nM
GI50 [37]: 320 nM
IC50 [8]: 840 nM
IC50 [38]: 460 nM
IC50 [39]: 2530 nM
